Test results as given in ChEMBL document CHEMBL1127085, “Derivatives of 2-(dipropylamino)tetralin: effect of the C8-substituent on the interaction with 5-HT1A receptors” (J Med Chem, 1993).
Values joined by “and” are separate entries in the source; they are usually repeats but may differ in a detail not shown here. Equal entries are not always repeated.

Experiments:
Rattus norvegicus [1] = species: Rattus norvegicus; test: 5-HT (serotonin) turnover in rat hippocampus (p<.005); type: functional
In short: (§1)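 Rats given compound sc in 0.9% NaCl (screening dose typically 32 µmol/kg); decapitated about 30 min after dosing. Hippocampus and corpus striatum dissected and frozen. Perchloric acid homogenates analysed by HPLC with electrochemical detection. Turnover taken as 5-HIAA/5-HT or DOPAC/DA, expressed as percent of saline control. Means ± SEM; n = 5-7 controls, 4-6 treated. ANOVA with Tukey test.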

[2] = target: T1, Dopamine receptor (Rattus norvegicus) (UniProt P25115+P19020+P30729+P18901+P61169); test: Effect of accumulation of DOPA in rat striatum at the dose of 32 umol/kg; type: functional, tissue-based
In short: (§2)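 Test compound given sc in 0.9% NaCl. NSD 1015 (287 µmol/kg sc) given 30 min later to inhibit aromatic L-amino acid decarboxylase; rats decapitated after a further 30 min. Hippocampus and striatum stored at -40 °C for up to 1 week. Perchloric acid homogenates with α-methyl-5-hydroxytryptophan internal standard; 5-HTP and DOPA measured by HPLC-EC. Percent of control, means ± SEM; ANOVA with Tukey test.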

[3] = target: T2, 5-hydroxytryptamine receptor 1A (Rattus norvegicus) (UniProt P19327); test: Number of rats displaying the 5-HT syndrome or leaving the cage out of the number of rats tested; type: functional
T2 sequence (whole entry): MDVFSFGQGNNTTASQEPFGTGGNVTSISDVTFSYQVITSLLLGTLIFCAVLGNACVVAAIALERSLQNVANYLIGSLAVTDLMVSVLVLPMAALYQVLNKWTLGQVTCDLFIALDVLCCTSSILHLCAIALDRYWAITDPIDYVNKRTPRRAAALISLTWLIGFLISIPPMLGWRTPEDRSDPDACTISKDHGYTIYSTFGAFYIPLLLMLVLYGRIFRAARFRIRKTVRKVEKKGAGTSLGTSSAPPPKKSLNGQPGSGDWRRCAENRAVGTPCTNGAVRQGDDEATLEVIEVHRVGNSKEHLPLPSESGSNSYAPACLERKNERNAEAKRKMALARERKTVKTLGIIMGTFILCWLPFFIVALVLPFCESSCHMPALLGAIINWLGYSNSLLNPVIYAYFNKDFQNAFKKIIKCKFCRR

Rattus norvegicus [4] = test: Change in body temperature of rats upon administration after 30 minutes (p<0.01); type: functional
In short: (§3)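 Colonic temperature taken with an electrical thermometer probe 3.5 cm deep, before and 30 min after sc injection in saline. Change reported in °C as mean ± SEM; animal numbers as in the cage-leaving test. ANOVA with Tukey test.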

[5] = target: T1, Dopamine receptor (Rattus norvegicus); test: Dopamine (DA) turnover in rat corpus striatum; type: functional, tissue-based; in short: as §1
[6] = target: T2, 5-hydroxytryptamine receptor 1A (Rattus norvegicus); test: Induction of clear-cut 5-HT motor syndrome in normal rats at the dose of 32 micro mol/kg; type: functional
[7] = target: T2, 5-hydroxytryptamine receptor 1A (Rattus norvegicus); test: Effect of 5-HT accumulation in rat hippocampus at the dose of 32 umol/kg (p<0.01); type: functional, tissue-based; in short: as §2
[8] = target: T2, 5-hydroxytryptamine receptor 1A (Rattus norvegicus); test: Induction of clear-cut 5-HT motor syndrome in reserpine (5 mg/kg, sc) pretreated rats at the dose of 32 micro mol/kg; type: functional, organism-based
Rattus norvegicus [9] = test: Antagonistic effect on body temperature of rat induced by (R)-1 at the dose of 32 and 1 umol/kg of compound (R)-1; type: functional
In short: (§4)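 Compound (32 µmol/kg sc) or saline injected 10 min before (R)-8-OH-DPAT (1.0 µmol/kg sc). Colonic temperature taken before injection and 30 min later; result is the change from the preinjection value. One-way ANOVA with Tukey HSD test.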

Rattus norvegicus [10] = test: Induction of clear-cut 5-HT motor syndrome in normal rats at the dose of 32 umol/kg; type: functional
[11] = target: T2, 5-hydroxytryptamine receptor 1A (Rattus norvegicus); test: 5-HT (serotonin) turnover in rat hippocampus; type: functional, tissue-based; in short: as §1
[12] = target: T2, 5-hydroxytryptamine receptor 1A (Rattus norvegicus); test: Antagonistic effect on 5-HT syndrome or behavior of rat induced by (R)-1 at the dose of 32 and 1.0 umol/kg of compound (R)-1; type: functional
In short: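 Compound (32 µmol/kg sc) or saline injected 10 min before (R)-8-OH-DPAT (1.0 µmol/kg sc). Flat body posture, forepaw treading and hindlimb abduction scored during 30 min of observation. Results as number of rats showing the behaviour out of number tested; Fisher's exact probability test.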

Rattus norvegicus [13] = test: Change in body temperature of rats upon administration after 30 minutes; type: functional; in short: as §3
Rattus norvegicus [14] = species: Rattus norvegicus; test: 5-HT (serotonin) turnover in rat hippocampus (0.05); type: functional; in short: as §1
Rattus norvegicus [15] = species: Rattus norvegicus; test: Dopamine (DA) turnover in rat corpus striatum (p<0.01); type: functional; in short: as §1
[16] = target: T3, 5-hydroxytryptamine receptor 1A (Rattus norvegicus, UniProt P19327); test: Binding affinity of 5-hydroxytryptamine 1A receptor using [3H]-8-OH-DPAT as radioligand.
T3 sequence (P19327 whole entry): T2 sequence (whole entry)
In short: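 Membranes from cortex and hippocampus of male Sprague-Dawley rats, pooled from at least six rats, preincubated with 10 µM pargyline. Assay used 2 nM [3H]-8-OH-DPAT, test compound at 1-300 nM and 5 mg/mL tissue in 50 mM Tris-HCl with 4.0 mM CaCl2 and 5.7 mM ascorbate, pH 7.5. Incubated 10 min at 37 °C, filtered on GF/B, scintillation counted.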

Rattus norvegicus [17] = test: Effect of accumulation of DOPA in rat striatum at the dose of 0.32 umol/kg; type: functional
In short: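 Compound given sc in saline, then NSD 1015 (287 µmol/kg sc) to block aromatic L-amino acid decarboxylase 30 min later. Rats decapitated after another 30 min. Striatum stored at -40 °C for up to 1 week. DOPA quantified by HPLC-EC with α-methyl-5-hydroxytryptophan as internal standard. Reported as percent of control, mean ± SEM (n = 5-6 treated, 15 control); ANOVA with Tukey test.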

Rattus norvegicus [18] = test: Effect of 5-HT accumulation in rat hippocampus at the dose of 1.0 umol/kg (p<0.01); type: functional; in short: as §2
Rattus norvegicus [19] = test: Effect of accumulation of DOPA in rat striatum at the dose of 1.0 umol/kg; type: functional; in short: as §2
Rattus norvegicus [20] = test: Effect of 5-HT accumulation in rat hippocampus at the dose of 0.32 umol/kg (p<0.01); type: functional; in short: as §2
Rattus norvegicus [21] = test: Induction of clear-cut 5-HT motor syndrome in normal rats at the dose of 1.0 micro mol/kg
Rattus norvegicus [22] = test: Effect of DOPA accumulation in rat striatum at the dose of 1.0 umol/kg (p<0.01); type: functional; in short: as §2
Rattus norvegicus [23] = test: Effect of DOPA accumulation in rat striatum at the dose of 0.32 umol/kg (p<0.01); type: functional; in short: as §2
[24] = target: T2, 5-hydroxytryptamine receptor 1A (Rattus norvegicus); test: 5-HT (serotonin) turnover in rat hippocampus (p<0.01); type: functional, tissue-based
In short: (§5)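 Rats dosed sc (screening dose typically 32 µmol/kg, in 0.9% NaCl, 2 mL/kg); decapitated 5-10 min after the 30-min rating, […]. Hippocampus dissected and frozen. 5-HIAA/5-HT ratio measured by HPLC with electrochemical detection (+0.85 V) after perchloric acid homogenisation. Reported as percent of saline control, mean ± SEM, n = 4-6 per group; ANOVA with Tukey test.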

Rattus norvegicus [25] = test: Induction of clear-cut 5-HT motor syndrome in reserpine (5 mg/kg, sc) pretreated rats at the dose of 1.0 micro mol/kg; type: functional
[26] = target: T2, 5-hydroxytryptamine receptor 1A (Rattus norvegicus); test: 5-HT (serotonin) turnover in rat hippocampus (p<0.05); type: functional, tissue-based; in short: as §5
Rattus norvegicus [27] = species: Rattus norvegicus; test: Ability to inhibit cage leaving response; type: functional
In short: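 Normal rats given compound sc in saline, housed two per cage. Cage grid covers removed 12 min after injection; rats leaving the cage during the following 12 min were counted and reported as number leaving out of number tested.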

Rattus norvegicus [28] = test: Ability to produce 5-HT motor syndrome in normal rats at the dose of 3.2 micro mol/kg; type: functional
Rattus norvegicus [29] = test: Ability produce 5-HT motor syndrome in reserpine (5 mg/kg, sc) pretreated rats at the dose of 3.2 micro mol/kg; type: functional
Rattus norvegicus [30] = test: Antagonistic effect on body temperature of rat induced by (R)-1 at the dose of 32 and 1.0 umol/kg of compound (R)-1; type: functional; in short: as §4
Rattus norvegicus [31] = test: Effect of 5-HT accumulation in rat hippocampus at the dose of 32 umol/kg; type: functional; in short: as §2
Rattus norvegicus [32] = test: Induction of clear-cut 5-HT motor syndrome in normal rats at the dose of 32 uM/Kg; type: functional

CCCN(CCC)[C@@H]1CCc2cccc(C)c2C1
Turnover (Rattus norvegicus [1]): 69
Accumulation [2]: 86
No. of rats [3]: 0
Temperature (Rattus norvegicus [4]): -2.1
Turnover [5]: 88
Behavioral effect [6]: 4
Accumulation [7]: 54
Behavioral effect [8]: 0

CCCN(CCC)[C@@H]1CCc2cccc(OS(=O)(=O)C(F)(F)F)c2C1
No. of rats [3]: 4
Temperature (Rattus norvegicus [9]): -4.18
Behavioral effect (Rattus norvegicus [10]): 0
Turnover [5]: 93
Turnover [11]: 106
Effect [12]: 4
Temperature (Rattus norvegicus [13]): 0.5

CCCN(CCC)C1CCc2ccccc2C1 (racemic)
No. of rats [3]: 4
Temperature (Rattus norvegicus [4]): -2
Behavioral effect (Rattus norvegicus [10]): 4
Turnover (Rattus norvegicus [14]): 60
Turnover (Rattus norvegicus [15]): 46
Ki [16]: 37 nM
Behavioral effect [8]: 4

CCCN(CCC)[C@@H]1CCc2cccc(O)c2C1
Accumulation (Rattus norvegicus [17]): 106
No. of rats [3]: 42
Temperature (Rattus norvegicus [4]): -2.6
Accumulation (Rattus norvegicus [18]): 45
Accumulation (Rattus norvegicus [19]): 98
Accumulation (Rattus norvegicus [20]): 44
Turnover [5]: 96
Behavioral effect (Rattus norvegicus [21]): 42
Accumulation (Rattus norvegicus [22]): 98
Accumulation (Rattus norvegicus [23]): 106
Turnover [24]: 66
Behavioral effect (Rattus norvegicus [25]): 15

CCCN(CCC)[C@@H]1CCc2cccc(CO)c2C1
Accumulation [2]: 125
No. of rats [3]: 0
Turnover [26]: 74 and 85
Turnover [5]: 93 and 88
Behavioral effect [6]: 4
Ki [16]: 23 nM
Cage leaving (Rattus norvegicus [27]): 4
Accumulation [7]: 47
Effect (Rattus norvegicus [28]): 4
Behavioral effect [8]: 4

CCCN(CCC)C1CCc2cccc(CO)c2C1 (racemic)
Ki [16]: 25 nM
Behavioral effect (Rattus norvegicus [29]): 3

CCCN(CCC)[C@H]1CCc2cccc(C(=O)c3ccccc3)c2C1
Temperature (Rattus norvegicus [30]): -3.03
Accumulation [2]: 83
No. of rats [3]: 2
Turnover [5]: 88
Accumulation (Rattus norvegicus [31]): 95
Ki [16]: 16 nM
Turnover [11]: 112
Behavioral effect (Rattus norvegicus [32]): 0
Effect [12]: 4
Temperature (Rattus norvegicus [13]): 0.13
